Test results as given in ChEMBL document CHEMBL1152910, “Synthesis and structure-activity relationships of phenothiazine carboxylic acids having pyrimidine-dione as novel histamine H(1) antagonists” (Bioorg Med Chem Lett, 2009).

Assays:
[1] = Apparent permeability from apical to basolateral side of human Caco-2 cells after 120 mins
[2] = target: T1, Histamine H1 receptor (Homo sapiens, UniProt P35367); test: Displacement of [3H]pyrilamine from human recombinant histamine H1 receptor expressed in CHOK1 cells by scintillation counting; assay type: cell-based, CHO-K1
[3] = species on record: Mus musculus; test: animal or person; assay type: functional; conditions: ddY, route oral
[4] = Oral bioavailability in rat; assay type: ADME, organism-based; conditions: in vivo
[5] = tested on: Mus musculus; test: Antiinflammatory activity in BALB/c mouse model assessed as inhibition of ovalbumin-induced ear swelling at 10 mg/kg, po administered 60 mins before ovalbumin challenge measured 24 hrs after elicitation by late type reaction assay; assay type: functional
How it was run: (§1)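 Female BALB/c mice, 8 weeks old, sensitized by i.p. OVA with alum; two weeks later compound suspended in 0.5% MC given orally 60 min before OVA injection into the ear.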

[6] = tested on: Mus musculus; test: Antiinflammatory activity in BALB/c mouse model assessed as inhibition of ovalbumin-induced ear swelling at 10 mg/kg, po administered 60 mins before ovalbumin challenge measured 1 hr after elicitation by immediate type reaction assay; assay type: functional; how it was run: as §1
[7] = target: T1, Histamine H1 receptor; test: Inhibition of histamine H1 receptor
[8] = Protein binding in rat by equilibrium dialysis; assay type: ADME, organism-based; conditions: read-out: PB (converted)
How it was run: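 Protein binding (%) determined by equilibrium dialysis.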

[9] = tested on: Mus musculus; test: In vivo antihistaminic activity at histamine H1 receptor in ddY mouse assessed as inhibition of histamine-induced skin vascular permeability at 10 mg/kg, po administered 1 hr before histamine challenge measured after 30 mins by Evan's blue staining; assay type: functional
[10] = tested on: Mus musculus; test: Antiinflammatory activity in po dosed BALB/c mouse model assessed as inhibition of ovalbumin-induced ear swelling administered 60 mins before ovalbumin challenge measured 24 hrs after elicitation by late type reaction assay; assay type: functional, organism-based; how it was run: as §1
[11] = tested on: Mus musculus; test: Antiinflammatory activity in po dosed BALB/c mouse model assessed as inhibition of ovalbumin-induced ear swelling administered 60 mins before ovalbumin challenge measured 1 hr after elicitation by immediate type reaction assay; assay type: functional, organism-based; how it was run: as §1
[12] = tested on: Mus musculus; test: Antiinflammatory activity in BALB/c mouse model assessed as inhibition of ovalbumin-induced ear swelling at 30 mg/kg, po administered 60 mins before ovalbumin challenge measured 1 hr after elicitation by immediate type reaction assay; assay type: functional; how it was run: as §1
[13] = tested on: Mus musculus; test: Antiinflammatory activity in BALB/c mouse model assessed as inhibition of ovalbumin-induced ear swelling at 30 mg/kg, po administered 60 mins before ovalbumin challenge measured 24 hrs after elicitation by late type reaction assay; assay type: functional; how it was run: as §1

T1 sequence (P35367 whole entry): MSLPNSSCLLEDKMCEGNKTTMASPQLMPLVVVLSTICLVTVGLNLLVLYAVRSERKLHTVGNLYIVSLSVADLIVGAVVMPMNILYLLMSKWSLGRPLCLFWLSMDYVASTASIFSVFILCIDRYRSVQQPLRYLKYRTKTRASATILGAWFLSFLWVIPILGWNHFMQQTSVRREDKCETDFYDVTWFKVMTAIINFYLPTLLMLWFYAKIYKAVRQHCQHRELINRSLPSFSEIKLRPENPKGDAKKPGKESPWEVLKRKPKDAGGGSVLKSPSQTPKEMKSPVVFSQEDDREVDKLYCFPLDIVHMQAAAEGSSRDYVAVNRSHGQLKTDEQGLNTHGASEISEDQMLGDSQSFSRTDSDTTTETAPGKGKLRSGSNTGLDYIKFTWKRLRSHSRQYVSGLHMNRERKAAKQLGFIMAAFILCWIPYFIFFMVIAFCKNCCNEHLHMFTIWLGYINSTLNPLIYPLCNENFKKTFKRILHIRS

Row | Compound | Papp A→B at 2 h [1] [×10⁻⁶ cm/s] | IC50 [2] [µM] | inhibition in vivo at 3 mg/kg [3] [%] | bioavailability [4] [%] | inhibition in vivo at 10 mg/kg [5] [%] | inhibition in vivo at 10 mg/kg [6] [%] | fraction unbound [8] | other results
1 | CN(CCCN1CCC(CN2c3ccccc3Sc3ccc(C(=O)O)cc32)CC1)c1cc(=O)n(C)c(=O)n1C | 0.6 | 0.053 | – | – | – | – | – | –
2 | CCC(C(=O)O)c1ccc2c(c1)N(CCCN1CCCN(c3cc(=O)n(C)c(=O)n3C)CC1)c1ccccc1S2 (centres undefined) | 22.3 | 0.041 | 51 | 14 | – | – | – | –
3 | Cn1c(N2CCN(CCN3c4ccccc4Sc4ccc(C(=O)O)cc43)CC2)cc(=O)n(C)c1=O | 4.9 | 0.124 | – | – | – | – | – | –
4 | Cn1c(C2=CCN(CCCN3c4ccccc4Sc4ccc(CC(=O)O)cc43)CC2)cc(=O)n(C)c1=O | 4.7 | 0.041 | 82 | 30 | 12 | 86 | – | –
5 | Cn1c(NCCCN2CCC(Oc3ccc(Cl)cc3C(=O)O)CC2)cc(=O)n(C)c1=O | – | – | – | – | – | – | – | IC50 [7]: > 1 µM
6 | Cn1c(N2CCN(CCCCN3c4ccccc4Sc4ccc(C(=O)O)cc43)CC2)cc(=O)n(C)c1=O | 20.3 | 0.035 | – | 16 | – | – | 0.001 | inhibition in vivo at 10 mg/kg [9]: 43%
7 | Cn1c(N2CCN(CCCN3c4ccccc4Sc4ccc(C(=O)O)cc43)CC2)cc(=O)n(C)c1=O | 9.9 | 0.037 | – | 17 | 65 | 47 | 0.006 | inhibition in vivo at 10 mg/kg [9]: 39%
8 | Cn1c(N2CCN(CCCN3c4ccccc4Sc4ccc(CC(=O)O)cc43)CC2)cc(=O)n(C)c1=O | 12.3 | 0.04 | 61 | 27 | 64 | 73 | 0.022 | inhibition [10]: Dose-dependent effect; inhibition [11]: Dose-dependent effect
9 | Cn1c(N2CCCN(CCCN3c4ccccc4Sc4ccc(/C=C\C(=O)O)cc43)CC2)cc(=O)n(C)c1=O | 7.1 | 0.323 | – | – | – | – | – | –
10 | CC(C(=O)O)c1ccc2c(c1)N(CCCN1CCCN(c3cc(=O)n(C)c(=O)n3C)CC1)c1ccccc1S2 (centres undefined) | 6.9 | 0.072 | 79 | 10 | – | – | 0.022 | –
11 | Cn1c(N2CCCN(CCCN3c4ccccc4Sc4ccc(CC(=O)O)cc43)CC2)cc(=O)n(C)c1=O | 5.5 | 0.023 | 53 | 19 | 12 | 16 | 0.051 | –
12 | Cn1c(N2CCCN(CCCN3c4ccccc4Sc4ccc(CCC(=O)O)cc43)CC2)cc(=O)n(C)c1=O | 7.7 | 0.069 | 51 | 7 | 49 | 79 | 0.012 | –
13 | CN1CCC(=C2c3ccccc3CC(=O)c3sccc32)CC1.O=C(O)/C=C/C(=O)O [KETOTIFEN FUMARATE] | 11.1 | – | 98 | – | 3 | 119 | – | inhibition in vivo at 30 mg/kg [12]: 106%; inhibition in vivo at 30 mg/kg [13]: -4%
14 | Cn1c(N2CCCN(CCCN3c4ccccc4Sc4ccc(C(=O)O)cc43)CC2)cc(=O)n(C)c1=O | 4.7 | 0.023 | 14 | 7 | 53 | 50 | 0.012 | –
15 | C[C@]12C=CC(=O)C=C1CC[C@@H]1[C@@H]2[C@@H](O)C[C@@]2(C)[C@H]1CC[C@]2(O)C(=O)CO [PREDNISOLONE] | – | – | – | – | 81 | 22 | – | –
16 | Cn1c(N2CCCN(CCCN3c4ccccc4Sc4c(C(=O)O)cccc43)CC2)cc(=O)n(C)c1=O | 0.5 | > 0.5 | – | – | – | – | – | –
17 | Cn1c(N2CCN(CCCN3c4ccccc4Sc4ccc(CCC(=O)O)cc43)CC2)cc(=O)n(C)c1=O | 5.1 | 0.105 | 51 | 51 | – | – | 0.001 | –
18 | Cn1c(NCCCN2CCC(Oc3ccc(Cl)c(Cl)c3)CC2)cc(=O)n(C)c1=O | 4.2 | 0.028 | – | 25 | – | – | 0.166 | inhibition in vivo at 30 mg/kg [12]: 72%; inhibition in vivo at 30 mg/kg [13]: 61%; IC50 [7]: 0.058 µM; inhibition in vivo at 10 mg/kg [9]: 69%
19 | CC(C)(C(=O)O)c1ccc(C(O)CCCN2CCC(C(O)(c3ccccc3)c3ccccc3)CC2)cc1 (centres undefined) [FEXOFENADINE] | – | – | – | – | 6 | 61 | – | –
20 | Cn1c(N2CCCN(CCCN3c4ccccc4Sc4ccc(C(C)(C)C(=O)O)cc43)CC2)cc(=O)n(C)c1=O | 9.9 | 0.123 | – | – | – | – | 0.045 | –
21 | Cn1c(N2CCCN(CCCN3c4ccccc4Sc4ccc(OCC(=O)O)cc43)CC2)cc(=O)n(C)c1=O | 0.5 | 0.088 | – | – | – | – | 0.047 | –
22 | Cn1c(N2CCCN(CCCN3c4ccccc4Sc4cccc(C(=O)O)c43)CC2)cc(=O)n(C)c1=O | 0.5 | > 0.5 | – | – | – | – | – | –
23 | Cn1c(NCCCN2CCC(CN3c4ccccc4Sc4ccc(C(=O)O)cc43)CC2)cc(=O)n(C)c1=O | 0.4 | 0.046 | – | – | – | – | – | –
